Consider two compounds from PMC10267526 (The Journal of Biological Chemistry, 2023).

Assay [1] concerns the target T1, GCaMP6f-hTRPML1 (Homo sapiens, UniProt Q9GZU1). The assay can be described thus: GCaMP6f Ca2+ indicator channel activation assay. The class given is cell-based. In a few lines:
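HEK293T cells were transfected with GCaMP6f-hTRPML1 and seeded at 4 × 10^5 cells/100 μl in poly-D-lysine plates. After 24 h the medium was changed to phenol red-free DMEM, with a further 24 h growth. Plates were equilibrated 10 min at RT and 10 min at 25 °C, followed by a 1-min baseline read every 5 s. The 10× compound in Ca2+-free HEPES buffer was injected and reads continued 6 min (ex 480 ± 25, em 549–562 nm; final DMSO 0.5%). Baseline-normalised AUC was scaled to DMSO (0%) and reference agonist (100%), and EC50 was taken from a nonlinear fit. n = 6/concentration, three independent experiments.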

A further assay relates to hTRPML1. As to conditions: ref [11], [12], cited from earlier work.
Assay [2] deals with T2, hTRPML1-nLuc (Homo sapiens, UniProt Q9GZU1). As to the kind of experiment: In-cell BRET competitive displacement of MRC087. The class given is binding. In a few lines: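 hTRPML1-nLuc HEK293T cells (2 × 10^5/100 μl, 48 h post-transfection) in Opti-MEM received tracer at 2.0 μM final and serially diluted test compound (final DMSO 1%). After 2 h incubation, nLuc substrate plus inhibitor was added and emissions read at 460/610 nm. BRET was normalised to probe-only and no-probe wells and fitted for EC50, then converted to KdA by Cheng–Prusoff using tracer Kd. n = 3–4/concentration, three independent experiments.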

The target in assay [3] is T2, hTRPML1-nLuc. As to the kind of experiment: In-cell BRET kinetics of competitive binding. As to conditions: for koff: read-out: koff of unlabeled compound. The method in brief:
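hTRPML1-nLuc HEK293T cells in Opti-MEM were given nLuc substrate plus inhibitor, shaken 5 min and read for a 1-min baseline. The reader then injected tracer (2.0 μM final) premixed with one of two concentrations of unlabeled compound, or DMSO vehicle; 60 μM reference antagonist defined nonspecific binding. Specific BRET versus time was fitted to the Motulsky–Mahan competitive kinetics model with tracer kon/koff obtained separately. n = 6/concentration, single experiment.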
In general terms: BRET reads energy transfer from a luciferase to a nearby fluorophore.

Assay [4] deals with T1, GCaMP6f-hTRPML1. The assay can be described thus: GCaMP6f Ca2+ indicator channel assay. The class given is cell-based. The method in brief:
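GCaMP6f-hTRPML1-transfected HEK293T cells were preincubated 10 min at RT with test compound. After a 1-min baseline (reads every 5 s), reference agonist was injected at 25 μM final and fluorescence recorded a further 6 min (ex 480 ± 25, em 549–562 nm; 0.5% DMSO). Compounds were diluted in nominally Ca2+-free HEPES-buffered solution. Baseline-normalised AUC was scaled to DMSO and agonist controls, and IC50 was derived by nonlinear fit. n = 6/concentration, two independent experiments.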

The structures appear in SMILES notation.

T2 sequence (Q9GZU1 whole entry): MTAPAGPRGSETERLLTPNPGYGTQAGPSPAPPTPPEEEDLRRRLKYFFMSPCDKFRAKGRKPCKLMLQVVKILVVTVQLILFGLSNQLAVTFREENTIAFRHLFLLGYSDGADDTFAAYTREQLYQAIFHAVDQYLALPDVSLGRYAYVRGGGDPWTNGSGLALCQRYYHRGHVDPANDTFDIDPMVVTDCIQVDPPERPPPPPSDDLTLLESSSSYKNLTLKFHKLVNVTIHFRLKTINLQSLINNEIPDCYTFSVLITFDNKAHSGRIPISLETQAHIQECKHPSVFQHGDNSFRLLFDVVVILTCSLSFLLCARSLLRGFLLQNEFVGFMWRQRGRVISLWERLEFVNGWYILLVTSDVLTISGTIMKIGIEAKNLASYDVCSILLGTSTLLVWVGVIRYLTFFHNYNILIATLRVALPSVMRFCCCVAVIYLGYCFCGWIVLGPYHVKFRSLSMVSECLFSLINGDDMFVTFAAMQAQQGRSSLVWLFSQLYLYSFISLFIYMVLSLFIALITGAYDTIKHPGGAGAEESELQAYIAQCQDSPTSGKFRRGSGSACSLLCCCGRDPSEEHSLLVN
T1 sequence (Q9GZU1 whole entry): as above

One may read the EC50 as the concentration at which the effect is half-maximal. Broadly, the Kd is the equilibrium constant for the complex coming apart. A higher Kd goes with lower affinity. One may read the koff as the first-order rate constant of dissociation. Turning to `CC1CC(C)(C)N(C(=O)CN2C(=O)c3ccccc3C2=O)c2ccccc21` (stereo not shown) [compound 1, 2-(2-oxo-2-(2,2,4-trimethyl-3,4-dihydroquinolin-1(2H)-yl)ethyl)isoindoline-1,3-dione], a half-maximal response at GCaMP6f-hTRPML1 [1] (EC50) required 13 ± 3.1 µM. In the assay on hTRPML1 (read-out: EC50 in previous studies), the EC50 was 9.7 µM. Also, the dissociation constant Kd on hTRPML1-nLuc [2] was found to be 19.8 ± 1.8 µM. Besides, on hTRPML1-nLuc [3], the dissociation constant (Kd) came to 37.3 µM, the residence time was found to be 1.5 min and the off-rate constant (koff) is 0.0108 s⁻¹.
As a reminder, the IC50 is the point on the concentration scale where inhibition reaches its midpoint. By kon is commonly meant the second-order rate constant of association. For `COc1ccccc1N1CCN(c2ccccc2NS(=O)(=O)c2ccccc2)CC1` [compound 8, N-(2-(4-(2-methoxyphenyl)piperazin-1-yl)phenyl)benzenesulfonamide], the half-inhibitory concentration (IC50) with hTRPML1 (read-out: IC50 in previous studies) was 1800 nM. At hTRPML1-nLuc [2], the affinity, expressed as Kd, was 2.8 ± 1.2 µM. The same compound had a half-maximal inhibitory concentration (IC50) on GCaMP6f-hTRPML1 [4] of 2800 ± 200 nM. Besides, at hTRPML1-nLuc [3], the Kd is 1 µM, the residence time was 1.5 min and the koff was 0.0112 s⁻¹. For the same compound, the kon at hTRPML1-nLuc [3] (read-out: kon of unlabeled compound) was 10700 M⁻¹ s⁻¹.
